In ChEMBL document CHEMBL3992493, “New approach of delivering cytotoxic drugs towards CAIX expressing cells: A concept of dual-target drugs” (Eur J Med Chem, 2017):
Activity calls are given as the source filed them. The calls are words filed in the database; no cut-off is given here.

Columns and labels:
MDCK [1] = experiment: Cytotoxicity against carbonic anhydrase 9 knockdown MDCK cells assessed as reduction in cell viability at 500 nM pretreated for 72 hrs followed by 72 hrs incubation under normoxic condition by Alamar blue assay; assay type: cell-based, Canis lupus familiaris; conditions: dog, 0.5 µM
Method in brief: (§1)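 MDCK cells transfected with human CAIX or scrambled vector, normoxia (21% O2, 5% CO2). ATR inhibitors in 0.5% DMSO for 72 h, medium replaced, cells grown a further 72 h. Viability from 2 h alamarBlue conversion in normoxia.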

MDCK [2] = experiment: Cytotoxicity against carbonic anhydrase 9 knockdown MDCK cells assessed as reduction in cell viability at 500 nM after 72 hrs under anoxic condition by Alamar blue assay; assay type: cell-based, Canis lupus familiaris; conditions: dog, 0.5 µM
Method in brief: (§2)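 MDCK CAIX+ or CAIX− cells, 24 h anoxic preincubation (≤0.02% O2, 5% CO2) in pre-equilibrated DMEM. ATR inhibitors (0.5% DMSO) applied for 72 h without irradiation, then washed off, and 72 h normoxic regrowth. Readout by 2 h alamarBlue conversion under normoxia.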

Carbonic anhydrase 9 = Carbonic anhydrase 9 (Homo sapiens, UniProt Q16790); experiment: Binding affinity to recombinant human carbonic anhydrase 9 after 15 mins by stopped-flow CO2 hydration assay
MDCK [3] = experiment: Cytotoxicity against carbonic anhydrase 9 knockdown MDCK cells assessed as reduction in cell viability at 500 nM pretreated for 1 hr followed by 2 Gy irradiation under normoxic condition by Alamar blue assay; assay type: cell-based, Canis lupus familiaris; conditions: dog, 0.5 µM
Method in brief: (§3)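 ATR inhibitor plus radiation: MDCK CAIX+/CAIX− cells were preconditioned 24 h under normoxia (21% O2) or anoxia (≤0.02% O2). Compound in 0.5% DMSO was added 1 h before X-irradiation, 2 Gy normoxic or 4 Gy anoxic. Total compound exposure was 72 h, then washout and 72 h normoxic regrowth. Readout was 2 h alamarBlue conversion, as relative viability.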

MDCK [4] = experiment: Cytotoxicity against carbonic anhydrase 9 knockdown MDCK cells assessed as reduction in cell viability at 500 nM pretreated for 1 hr followed by 4 Gy irradiation under anoxic condition by Alamar blue assay; assay type: cell-based, Canis lupus familiaris; conditions: dog, 0.5 µM
Method in brief: (§4)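 MDCK cells with or without CAIX, pre-exposed 24 h to anoxia (≤0.02% O2, 5% CO2, balance N2) in pre-equilibrated DMEM. ATR inhibitors in 0.5% DMSO added 1 h before 4 Gy X-irradiation. Exposure 72 h total, medium replaced, then 72 h normoxic regrowth. Viability by 2 h alamarBlue in normoxia.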

MDCK [5] = experiment: Cytotoxicity against MDCK cells expressing carbonic anhydrase 9 assessed as reduction in cell viability at 500 nM pretreated for 1 hr followed by 2 Gy irradiation under normoxic condition by Alamar blue assay; assay type: functional, cell-based; conditions: Canis lupus familiaris
Method in brief: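 MDCK CAIX+ cells (human CAIX transfected) under normoxia (21% O2, 5% CO2). ATR inhibitors in 0.5% DMSO added 1 h before X-irradiation with 2 Gy. Exposure 72 h total, medium replaced, then 72 h further growth. Viability by 2 h alamarBlue conversion in normoxia.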

MDCK [6] = experiment: Cytotoxicity against MDCK cells expressing carbonic anhydrase 9 assessed as reduction in cell viability at 500 nM pretreated for 72 hrs followed by 72 hrs incubation under normoxic condition by Alamar blue assay; assay type: functional, cell-based; conditions: Canis lupus familiaris; method in brief: as §1
MDCK [7] = experiment: Cytotoxicity against MDCK cells expressing carbonic anhydrase 9 assessed as reduction in cell viability at 500 nM pretreated for 1 hr followed by 4 Gy irradiation under anoxic condition by Alamar blue assay; assay type: functional, cell-based; conditions: Canis lupus familiaris; method in brief: as §4
MDCK [8] = experiment: Cytotoxicity against MDCK cells expressing carbonic anhydrase 9 assessed as reduction in cell viability at 500 nM after 72 hrs under anoxic condition by Alamar blue assay; assay type: functional, cell-based; conditions: Canis lupus familiaris; method in brief: as §2
Carbonic anhydrase 12 = Carbonic anhydrase 12 (Homo sapiens, UniProt O43570); experiment: Binding affinity to recombinant human carbonic anhydrase 12 after 15 mins by stopped-flow CO2 hydration assay
Carbonic anhydrase 2 = Carbonic anhydrase 2 (Homo sapiens, UniProt P00918); experiment: Binding affinity to recombinant human carbonic anhydrase 2 after 15 mins by stopped-flow CO2 hydration assay
Carbonic anhydrase 1 = Carbonic anhydrase 1 (Homo sapiens, UniProt P00915); experiment: Binding affinity to recombinant human carbonic anhydrase 1 after 15 mins by stopped-flow CO2 hydration assay
HCT-116 [9] = experiment: Effect on mitochondrial respiration in carbonic anhydrase 9 knockdown human HCT116 cells assessed as reduction in oxygen consumption rate at 0.5 mM after 24 hrs under hypoxic condition […]; assay type: ADME, cell-based; conditions: hct-116, 24 h, 500 µM
Method in brief: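 HCT116 cells with constitutive CAIX knockdown or scrambled control were seeded at 1.5×10^4 cells/well and kept 18 h at 0.2% O2. Medium was then switched to DMEM with 25 mM glucose, 4 mM glutamine and 1 mM pyruvate, 60 min before assay, in a CO2-free incubator at 37 °C. Seahorse XF96 oxygen consumption rate was read at baseline and after injection of drug or PBS vehicle. Values were normalized to BCA protein.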

HCT-116 [10] = experiment: Effect on mitochondrial respiration in carbonic anhydrase 9 knockdown human HCT116 cells assessed as reduction in oxygen consumption rate at 2 mM […]; assay type: cell-based; conditions: hct-116, 2000 µM
HCT-116 [11] = experiment: Effect on mitochondrial respiration in human HCT116 cells expressing carbonic anhydrase 9 assessed as reduction in oxygen consumption rate at 2 mM […]; assay type: functional, cell-based
MDCK [12] = experiment: Cytotoxicity against MDCK cells expressing carbonic anhydrase 9 assessed as reduction in cell viability after 72 hrs under normoxic condition by Alamar blue assay; assay type: functional, cell-based; conditions: Canis lupus familiaris
MDCK [13] = experiment: Cytotoxicity against carbonic anhydrase 9 knockdown MDCK cells assessed as reduction in cell viability after 72 hrs under normoxic condition by Alamar blue assay; assay type: cell-based; conditions: Canis lupus familiaris
[14] = Cytotoxicity against carbonic anhydrase 9 knockdown MDCK cells assessed as surviving fraction incubated for 24 hrs measured after 7 days under normoxic condition by methylene blue staining based clonogenic survival assay; assay type: cell-based, Canis lupus familiaris; conditions: dog, read-out: Survival
Method in brief: (§5)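 Confluent, high-density MDCK CAIX+/CAIX− cells, to allow CAIX-dependent medium acidification. Drug or vehicle (0.5% DMSO) for 24 h under normoxia (21% O2) or hypoxia (0.2% O2). Cells then trypsinised and reseeded in triplicate at known numbers, grown 7 days. Colonies fixed and stained with 0.4% methylene blue in 70% ethanol. Surviving fraction normalised to vehicle. Three independent biological repeats.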

MDCK [15] = experiment: Cytotoxicity against MDCK cells expressing carbonic anhydrase 9 assessed as reduction in cell viability after 72 hrs under hypoxic condition by Alamar blue assay; assay type: functional, cell-based; conditions: Canis lupus familiaris
MDCK [16] = experiment: Cytotoxicity against MDCK cells expressing carbonic anhydrase 9 assessed as surviving fraction incubated for 24 hrs measured after 7 days under hypoxic condition by methylene blue staining based clonogenic survival assay; assay type: functional, Canis lupus familiaris; method in brief: as §5
MDCK [17] = experiment: Cytotoxicity against carbonic anhydrase 9 knockdown MDCK cells assessed as reduction in cell viability after 72 hrs under hypoxic condition by Alamar blue assay; assay type: cell-based; conditions: Canis lupus familiaris
MDCK [18] = experiment: Cytotoxicity against carbonic anhydrase 9 knockdown MDCK cells assessed as reduction in cell viability at 50 nM pretreated for 1 hr followed by 2 Gy irradiation under normoxic condition by Alamar blue assay; assay type: cell-based, Canis lupus familiaris; conditions: dog, 0.05 µM; method in brief: as §3
MDCK [19] = experiment: Cytotoxicity against MDCK cells expressing carbonic anhydrase 9 assessed as reduction in cell viability at 50 nM pretreated for 1 hr followed by 4 Gy irradiation under anoxic condition by Alamar blue assay; assay type: functional, cell-based; conditions: Canis lupus familiaris; method in brief: as §3
MDCK [20] = experiment: Cytotoxicity against carbonic anhydrase 9 knockdown MDCK cells assessed as reduction in cell viability at 50 nM after 72 hrs under anoxic condition by Alamar blue assay; assay type: cell-based, Canis lupus familiaris; conditions: dog, 0.05 µM
Method in brief: (§6)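 ATR inhibitor without irradiation: MDCK CAIX+ or scrambled-control CAIX− cells were preconditioned 24 h at ≤0.02% O2 (anoxia) or 21% O2. Compound was added in 0.5% DMSO for 72 h, then washed off. Cells regrew 72 h under normoxia, followed by 2 h alamarBlue conversion. Viability is relative to control.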

MDCK [21] = experiment: Cytotoxicity against MDCK cells expressing carbonic anhydrase 9 assessed as reduction in cell viability at 50 nM pretreated for 1 hr followed by 2 Gy irradiation under normoxic condition by Alamar blue assay; assay type: functional, cell-based; conditions: Canis lupus familiaris; method in brief: as §3
MDCK [22] = experiment: Cytotoxicity against MDCK cells expressing carbonic anhydrase 9 assessed as reduction in cell viability at 50 nM pretreated for 72 hrs followed by 72 hrs incubation under normoxic condition by Alamar blue assay; assay type: functional, cell-based; conditions: Canis lupus familiaris; method in brief: as §6
MDCK [23] = experiment: Cytotoxicity against MDCK cells expressing carbonic anhydrase 9 assessed as reduction in cell viability at 50 nM after 72 hrs under anoxic condition by Alamar blue assay; assay type: functional, cell-based; conditions: Canis lupus familiaris; method in brief: as §6
MDCK [24] = experiment: Cytotoxicity against carbonic anhydrase 9 knockdown MDCK cells assessed as reduction in cell viability at 50 nM pretreated for 1 hr followed by 4 Gy irradiation under anoxic condition by Alamar blue assay; assay type: cell-based, Canis lupus familiaris; conditions: dog, 0.05 µM; method in brief: as §3
MDCK [25] = experiment: Cytotoxicity against carbonic anhydrase 9 knockdown MDCK cells assessed as reduction in cell viability at 50 nM pretreated for 72 hrs followed by 72 hrs incubation under normoxic condition by Alamar blue assay; assay type: cell-based, Canis lupus familiaris; conditions: dog, 0.05 µM; method in brief: as §6

Sequence of Carbonic anhydrase 1 (P00915 whole entry): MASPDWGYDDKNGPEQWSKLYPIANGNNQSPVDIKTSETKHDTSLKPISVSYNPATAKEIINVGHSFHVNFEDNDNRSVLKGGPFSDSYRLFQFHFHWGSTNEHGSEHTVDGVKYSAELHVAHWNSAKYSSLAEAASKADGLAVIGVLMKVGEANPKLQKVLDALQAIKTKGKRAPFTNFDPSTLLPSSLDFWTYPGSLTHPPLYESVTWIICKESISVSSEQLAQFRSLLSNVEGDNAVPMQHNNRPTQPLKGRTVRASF
Sequence of Carbonic anhydrase 12 (O43570 whole entry): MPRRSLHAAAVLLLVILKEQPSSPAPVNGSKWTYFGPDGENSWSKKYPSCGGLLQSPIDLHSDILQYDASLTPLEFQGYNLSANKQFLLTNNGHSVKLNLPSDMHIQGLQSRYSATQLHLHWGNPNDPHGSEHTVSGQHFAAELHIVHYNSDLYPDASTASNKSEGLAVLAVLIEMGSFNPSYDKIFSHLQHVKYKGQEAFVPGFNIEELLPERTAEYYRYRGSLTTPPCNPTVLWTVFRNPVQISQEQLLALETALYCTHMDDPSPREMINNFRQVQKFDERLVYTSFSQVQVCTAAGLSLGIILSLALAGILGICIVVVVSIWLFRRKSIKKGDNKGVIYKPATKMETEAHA

For `CS(=O)(=O)c1ccc(-c2cnc(NS(N)(=O)=O)c(C(=O)Nc3ccccc3)n2)cc1`, the Activity (MDCK [1]) was “Toxic”, the Activity (MDCK [2]) was “Toxic” and the Ki (Carbonic anhydrase 9) was > 50 µM. For the same compound, the Activity (MDCK [3]) was “Non-Toxic”, the Activity (MDCK [4]) was “Non-Toxic” and the Activity (MDCK [5]) was “Active”. For the same compound, the Activity (MDCK [6]) was “Active”, the Activity (MDCK [7]) was “Active” and the Activity (MDCK [8]) was “Active”. The Ki (Carbonic anhydrase 12) was > 50 µM, the Ki (Carbonic anhydrase 2) was > 50 µM and the Ki (Carbonic anhydrase 1) was > 50 µM.
With `[H]/N=C(/N)N/C(=N/[H])NCCc1ccccc1` [PHENFORMIN] the Ki (Carbonic anhydrase 9) was > 50 µM, the Activity (HCT-116 [9]) was “Toxic” and the Ki (Carbonic anhydrase 12) was > 50 µM. For the same compound, the Ki (Carbonic anhydrase 2) was > 50 µM and the Ki (Carbonic anhydrase 1) was > 50 µM.
With `Cl.N=C(N)NC(=N)NCCc1ccc(S(N)(=O)=O)cc1` the Activity (HCT-116 [10]) was “Non-Toxic”, the Ki (Carbonic anhydrase 9) was 0.0202 µM and the Activity (HCT-116 [11]) was “inactive”.
For `Cn1nnc2c(C(=O)NOS(N)(=O)=O)ncn2c1=O`, the IC50 (MDCK [12]) was > 1000 µM, the IC50 (MDCK [13]) was 719 µM and the Ki (Carbonic anhydrase 9) was > 50 µM. The viability at 24 h [14] was 46.1%, the IC50 (MDCK [15]) was > 1000 µM and the Survival (MDCK [16]) was 26.1%. For the same compound, the Ki (Carbonic anhydrase 12) was > 50 µM, the IC50 (MDCK [17]) was 1000 µM and the Ki (Carbonic anhydrase 2) was > 50 µM. The Ki (Carbonic anhydrase 1) was > 50 µM.
With `CNCc1ccc(-c2cc(-c3nc(-c4ccc(S(=O)(=O)C(C)C)cc4)cnc3N)on2)cc1` [BERZOSERTIB] the Ki (Carbonic anhydrase 9) was > 50 µM, the Activity (MDCK [18]) was “Non-Toxic” and the Activity (MDCK [19]) was “Active”. For the same compound, the Activity (MDCK [20]) was “Toxic”, the Activity (MDCK [21]) was “Active” and the Activity (MDCK [22]) was “Active”. The Activity (MDCK [23]) was “Active”, the Activity (MDCK [24]) was “Non-Toxic” and the Activity (MDCK [25]) was “Toxic”. For the same compound, the Ki (Carbonic anhydrase 12) was > 50 µM, the Ki (Carbonic anhydrase 2) was > 50 µM and the Ki (Carbonic anhydrase 1) was > 50 µM.
